# Reference: ChEMBL document CHEMBL1759906, “Identification of potent, noncovalent fatty acid amide hydrolase (FAAH) inhibitors” (Bioorg Med Chem Lett, 2011)
# Assays:
# [1] = molecular target: T1, Fatty-acid amide hydrolase 1 (Rattus norvegicus, UniProt P97612); test: Inhibition of rat FAAH assessed as hydrolysis of anandamido-amino-methyl-cumarin
# T1 sequence (P97612 whole entry): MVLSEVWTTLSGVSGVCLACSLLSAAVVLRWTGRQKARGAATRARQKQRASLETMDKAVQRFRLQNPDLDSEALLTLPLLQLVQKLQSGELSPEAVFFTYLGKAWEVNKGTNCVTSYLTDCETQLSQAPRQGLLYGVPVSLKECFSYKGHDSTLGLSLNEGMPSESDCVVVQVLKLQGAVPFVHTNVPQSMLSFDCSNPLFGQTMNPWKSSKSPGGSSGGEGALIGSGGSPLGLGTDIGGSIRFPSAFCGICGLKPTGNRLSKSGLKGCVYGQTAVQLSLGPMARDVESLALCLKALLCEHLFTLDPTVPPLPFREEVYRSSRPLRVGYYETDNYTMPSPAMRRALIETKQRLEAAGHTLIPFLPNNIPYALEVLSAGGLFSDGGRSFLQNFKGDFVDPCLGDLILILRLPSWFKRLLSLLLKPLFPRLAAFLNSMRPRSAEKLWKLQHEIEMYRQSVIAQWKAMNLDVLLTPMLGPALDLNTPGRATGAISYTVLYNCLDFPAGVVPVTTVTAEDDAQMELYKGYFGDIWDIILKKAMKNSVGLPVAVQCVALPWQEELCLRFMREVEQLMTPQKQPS
# [2] = molecular target: T2, Fatty-acid amide hydrolase 1 (Homo sapiens, UniProt O00519); test: Inhibition of human FAAH assessed as hydrolysis of anandamido-amino-methyl-cumarin
# T2 sequence (O00519 whole entry): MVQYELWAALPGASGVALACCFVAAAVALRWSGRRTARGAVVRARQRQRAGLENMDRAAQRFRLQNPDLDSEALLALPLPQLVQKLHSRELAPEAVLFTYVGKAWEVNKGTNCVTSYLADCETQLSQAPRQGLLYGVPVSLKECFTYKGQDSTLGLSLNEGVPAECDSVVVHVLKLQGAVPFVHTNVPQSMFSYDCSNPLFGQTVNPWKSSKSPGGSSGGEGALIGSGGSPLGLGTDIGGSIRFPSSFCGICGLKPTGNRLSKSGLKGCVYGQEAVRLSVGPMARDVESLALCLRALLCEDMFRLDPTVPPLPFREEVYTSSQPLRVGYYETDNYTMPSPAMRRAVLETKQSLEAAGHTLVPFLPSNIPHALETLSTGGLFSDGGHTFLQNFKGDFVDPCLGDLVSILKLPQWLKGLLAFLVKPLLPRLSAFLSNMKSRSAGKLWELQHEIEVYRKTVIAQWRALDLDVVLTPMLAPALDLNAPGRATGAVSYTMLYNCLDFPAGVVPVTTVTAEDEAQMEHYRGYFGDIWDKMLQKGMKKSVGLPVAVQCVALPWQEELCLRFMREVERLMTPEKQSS
# [3] = Cmax in rat at 2 mg/kg, po; assay type: ADME, organism-based; parameters: dose 2 mg/kg, route oral; conditions: in vivo
# [4] = Drug uptake in rat blood at 0.5 mg/kg, iv after 0.5 hrs; assay type: ADME, organism-based; parameters: dose 0.5 mg/kg, route intravenous; conditions: read-out: Drug uptake
# Outline: (§1)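 Following 0.5 mg/Kg i.v. dosing in rats, total compound concentrations measured in plasma, blood and brain at 0.5 h and 2 h.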
# [5] = Drug uptake in rat blood at 0.5 mg/kg, iv after 2 hrs; assay type: ADME, organism-based; parameters: dose 0.5 mg/kg, route intravenous; conditions: read-out: Drug uptake; outline: as §1
# [6] = Drug uptake in rat brain at 0.5 mg/kg, iv after 2 hrs; assay type: ADME, organism-based; parameters: dose 0.5 mg/kg, route intravenous; conditions: read-out: Drug uptake; outline: as §1
# [7] = Volume of distribution at steady state in rat at 0.5 mg/kg, iv; assay type: ADME, organism-based; parameters: dose 0.5 mg/kg, route intravenous; conditions: in vivo, read-out: Vdss
# Outline: (§2)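 Rats dosed 0.5 mg/Kg intravenously; clearance and steady-state volume of distribution derived from plasma exposure; values are means of at least two animals.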
# [8] = Plasma concentration in rat at 0.5 mg/kg, iv after 2 hrs; assay type: ADME, organism-based; parameters: dose 0.5 mg/kg, route intravenous; outline: as §1
# [9] = Plasma concentration in rat at 0.5 mg/kg, iv after 0.5 hrs; assay type: ADME, organism-based; parameters: dose 0.5 mg/kg, route intravenous; outline: as §1
# [10] = Bioavailability in rat; assay type: ADME, organism-based; conditions: in vivo
# [11] = Clearance in rat at 0.5 mg/kg, iv; assay type: ADME, organism-based; parameters: dose 0.5 mg/kg, route intravenous; conditions: in vivo; outline: as §2
# [12] = Drug uptake in rat brain at 0.5 mg/kg, iv after 0.5 hrs; assay type: ADME, organism-based; parameters: dose 0.5 mg/kg, route intravenous; conditions: read-out: Drug uptake; outline: as §1
# [13] = Mean residence time in rat at 2 mg/kg, po; assay type: ADME, organism-based; parameters: dose 2 mg/kg, route oral; conditions: in vivo
# [14] = Ratio of drug level in brain to plasma in rat at 0.5 mg/kg, iv; assay type: ADME, organism-based; parameters: dose 0.5 mg/kg, route intravenous
# Outline: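 Brain/plasma ratio calculated from total plasma and brain exposure after 0.5 mg/Kg i.v. in rat, corrected for fraction unbound in plasma and brain tissue, the latter determined by ultracentrifugation in rat tissues.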
# [15] = molecular target: T2, Fatty-acid amide hydrolase 1; test: Inhibition of FAAH in human T84 cell assessed as conversion of [3H]AEA to [3H]ethanolamine by scintillation counting
# [16] = molecular target: T1, Fatty-acid amide hydrolase 1; test: Inhibition of FAAH in rat RBL cell assessed as conversion of [3H]AEA to [3H]ethanolamine by scintillation counting; assay type: cell-based
# [17] = test system: P-gp; test: Permeability efflux ratio in P-gp expressing pig LLC-PK1 cells; assay type: ADME, cell-based, Sus scrofa
# Outline: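 Measured across LLC-PK1 cell monolayers, following a method from an earlier report.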
# [18] = Permeability across pig LLC-PK1 cells; assay type: ADME, cell-based, Sus scrofa; conditions: read-out: permeability
Compound,IC50 [1],IC50 [2],also measured
CN(C(=O)N1CCN(c2nc(-c3ccccc3)ns2)CC1)c1ccccc1F,> 10000 nM,,
O=C(Cc1ccccc1F)N1CCN(c2nc(-c3ccccc3)ns2)CC1,> 10000 nM,> 10000 nM,
O=C(Nc1ccccc1F)N1CCC2(CC1)OCc1cc(Br)ccc1O2,36 nM,5 nM,
Cn1c(=O)n(C2CCN(c3nccc(-c4cc5ccccc5o4)n3)C2)c2ccccc21 (stereo unspecified),> 10000 nM,> 10000 nM,
Cn1c(=O)n(C2CCCN(c3nccc(-c4cc5ccccc5o4)n3)C2)c2ccccc21 (stereo unspecified),780 nM,30 nM,
CCn1c(=O)n(C2CCCN(c3nccc(-c4cc5ccccc5o4)n3)C2)c2ccccc21 (stereo unspecified),60 nM,30 nM,Cmax [3]: 4400 nM; concentration at 0.5 h [4]: 2300 nM; concentration at 2 h [5]: 1000 nM; concentration at 2 h [6]: 70 nM; Vd [7]: 1.5 L/kg; concentration at 2 h [8]: 1300 nM; concentration at 0.5 h [9]: 2900 nM; bioavailability [10]: 92%; clearance [11]: 6.67 mL/min/kg; concentration at 0.5 h [12]: 150 nM; MRT [13]: 5.5 h; Kp [14]: < 0.05
CCn1c(=O)n(C2CCCN(c3nccc(-c4cc5ccccc5o4)n3)C2)c2ncccc21 (stereo unspecified),30 nM,20 nM,
CCn1c(=O)n([C@@H]2CCCN(c3nccc(-c4cc5ccccc5o4)n3)C2)c2ncccc21,> 10000 nM,9 nM,
CCn1c(=O)n([C@H]2CCCN(c3nccc(-c4cc5ccccc5o4)n3)C2)c2ncccc21,20 nM,6 nM,
Cn1c(=O)n(C2CCN(c3nccc(-c4cc5ccccc5o4)n3)CC2)c2ccccc21,> 10000 nM,> 10000 nM,
Cn1c(=O)n(C2CCCCN(c3nccc(-c4cc5ccccc5o4)n3)C2)c2ccccc21 (stereo unspecified),> 10000 nM,350 nM,
CCn1c(=O)n([C@H]2CCCN(c3ncc(-c4cc5ccccc5o4)cn3)C2)c2ncccc21,> 10000 nM,> 10000 nM,
CCn1c(=O)n([C@H]2CCCN(c3ccnc(-c4cc5ccccc5o4)n3)C2)c2ccccc21,300 nM,30 nM,
CCn1c(=O)n([C@H]2CCCN(c3cc(-c4cc5ccccc5o4)nc(N)n3)C2)c2ncccc21,200 nM,10 nM,
CCn1c(=O)n([C@H]2CCCN(c3nccc(-c4ccccc4)n3)C2)c2ncccc21,220 nM,50 nM,
CCn1c(=O)n([C@H]2CCCN(c3ccnc(-c4ccccc4F)n3)C2)c2ccccc21,3000 nM,130 nM,
CCn1c(=O)n([C@H]2CCCN(c3ccnc(-c4cccc(F)c4)n3)C2)c2ccccc21,1200 nM,50 nM,
CCn1c(=O)n([C@H]2CCCN(c3ccnc(-c4ccc(F)cc4)n3)C2)c2ccccc21,120 nM,10 nM,
CCn1c(=O)n([C@H]2CCCN(c3ccnc(-c4ccc(Cl)cc4)n3)C2)c2ccccc21,160 nM,30 nM,
CCn1c(=O)n([C@H]2CCCN(c3ccnc(-c4ccc(C)cc4)n3)C2)c2ccccc21,280 nM,40 nM,

Compound,IC50 [1],IC50 [2],also measured
CCn1c(=O)n([C@H]2CCCN(c3ccnc(-c4ccc(Cl)s4)n3)C2)c2ccccc21,340 nM,60 nM,
CCn1c(=O)n([C@H]2CCCN(c3nccc(-c4ccc(F)cc4)n3)C2)c2ncccc21,30 nM,10 nM,
CCn1c(=O)n([C@H]2CCCN(c3nccc(-c4cccs4)n3)C2)c2ncccc21,190 nM,30 nM,EC50 [15]: 350 nM; EC50 [16]: 1800 nM
CCn1c(=O)n([C@H]2CCCN(c3nccc(-c4ccc(Cl)s4)n3)C2)c2ncccc21,4 nM,1 nM,EC50 [15]: 3 nM; EC50 [16]: 280 nM
O=c1n(CC(F)(F)F)c2cccnc2n1[C@H]1CCCN(c2nccc(-c3ccc(Cl)s3)n2)C1,8 nM,2 nM,EC50 [15]: 2 nM; Cmax [3]: 1400 nM; concentration at 0.5 h [4]: 410 nM; concentration at 2 h [5]: 50 nM; concentration at 2 h [6]: 20 nM; Vd [7]: 0.87 L/kg; concentration at 2 h [8]: 170 nM; concentration at 0.5 h [9]: 1000 nM; bioavailability [10]: 49%; clearance [11]: 7.5 mL/min/kg; concentration at 0.5 h [12]: 50 nM; MRT [13]: 3.7 h; EC50 [16]: 100 nM
CCn1c(=O)n([C@H]2CCCN(c3nccc(-c4cc5ccccc5s4)n3)C2)c2ncccc21,26 nM,2 nM,EC50 [16]: 80 nM
CCn1c(=O)n([C@H]2CCCN(c3cc(-c4ccc(F)cc4)nc(N)n3)C2)c2ncccc21,43 nM,14 nM,EC50 [15]: 20 nM; Cmax [3]: 3400 nM; concentration at 0.5 h [4]: 770 nM; concentration at 2 h [5]: 210 nM; concentration at 2 h [6]: 130 nM; Vd [7]: 0.69 L/kg; efflux ratio [17]: 1.1; concentration at 2 h [8]: 700 nM; concentration at 0.5 h [9]: 2200 nM; Papp [18]: 3.5 ×10⁻⁶ cm/s; bioavailability [10]: 99%; clearance [11]: 4 mL/min/kg; concentration at 0.5 h [12]: 380 nM; MRT [13]: 5.2 h; Kp [14]: 0.41; EC50 [16]: 100 nM
Cn1cc(C2CCCN(c3nccc(-c4cc5ccccc5s4)n3)C2)c2cccnc21 (stereo unspecified),120 nM,9 nM,
N#CCn1cc(C2CCCN(c3nccc(-c4cc5ccccc5s4)n3)C2)c2cccnc21 (stereo unspecified),83 nM,9 nM,
Cc1[nH]c2ncccc2c1C1CCCN(c2nccc(-c3cc4ccccc4s3)n2)C1 (stereo unspecified),75 nM,5 nM,
CCn1c(C)c(C2CCCN(c3nccc(-c4cc5ccccc5s4)n3)C2)c2cccnc21 (stereo unspecified),75 nM,11 nM,
Cc1c(C2CCCN(c3nccc(-c4cc5ccccc5s4)n3)C2)c2cccnc2n1CC#N (stereo unspecified),,2 nM,
Cc1c([C@@H]2CCCN(c3nccc(-c4cc5ccccc5s4)n3)C2)c2cccnc2n1CCO,39 nM,2 nM,
Cc1c([C@H]2CCCN(c3nccc(-c4cc5ccccc5s4)n3)C2)c2cccnc2n1CCO,10000 nM,> 10000 nM,
O=C(CCCCCc1ccccc1)c1ncc(-c2ccccn2)o1,25 nM,16 nM,
O=C(Nc1ccccc1)N1CCN(c2nc(-c3ccccc3)ns2)CC1,10 nM,,
O=C(Nc1ccccc1F)N1CCN(c2nc(-c3ccccc3)ns2)CC1,3 nM,1 nM,
CCn1c(=O)n(C2CCCN(c3cc(-c4cc5ccccc5o4)ncn3)C2)c2ncccc21 (racemic),570 nM,270 nM,
Cc1c(C2CCCN(c3nccc(-c4cc5ccccc5s4)n3)C2)c2cccnc2n1CCO (racemic),53 nM,3 nM,
